From ChEMBL document CHEMBL1143506, “Antimalarial activity of 2,4,6-trisubstituted pyrimidines” (Bioorg Med Chem Lett, 2005)
≈ marks a conversion by molar mass, not a printed value.

What follows are molecules tested on Plasmodium falciparum (assay: Minimum inhibitory concentration against schizont maturation of Plasmodium falciparum NF54 ring stage after 40 h).
Assay type: functional
Summary of the method: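 P. falciparum NF-54 culture kept in RPMI-1640 with 25 mM HEPES, 1% D-glucose, 0.23% sodium bicarbonate, 10% heat-inactivated human serum. Sorbitol-synchronized rings (~1% parasitaemia, 3% hematocrit). Compounds at 0.25–50 µg/mL in duplicate wells, 37 °C, candle jar, 36–40 h. Giemsa smears scored microscopically; MIC is the lowest concentration blocking full maturation to schizonts. Pyrimethamine served as reference.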

Row | MIC | SMILES
1 | 10 µg/mL (≈ 40.2 µM) | CCc1nc(N)nc(N)c1-c1ccc(Cl)cc1 [PYRIMETHAMINE]
2 | 2 µg/mL (≈ 6.28 µM) | c1ccc(-c2cc(-c3ccncc3)nc(N3CCOCC3)n2)cc1
3 | 1 µg/mL (≈ 2.75 µM) | O=[N+]([O-])c1cccc(-c2cc(-c3ccncc3)nc(N3CCOCC3)n2)c1
4 | 2 µg/mL (≈ 5.28 µM) | COc1cc(OC)cc(-c2cc(-c3ccncc3)nc(N3CCOCC3)n2)c1
5 | 10 µg/mL (≈ 24.5 µM) | COc1cc(-c2cc(-c3ccncc3)nc(N3CCOCC3)n2)cc(OC)c1OC
6 | 2 µg/mL (≈ 5.74 µM) | COc1ccc(-c2cc(-c3ccncc3)nc(N3CCOCC3)n2)cc1
7 | 1 µg/mL (≈ 2.64 µM) | COc1cccc(-c2cc(-c3ccncc3)nc(N3CCOCC3)n2)c1OC
8 | 1 µg/mL (≈ 2.89 µM) | Cc1ccc(-c2cc(-c3ccncc3)nc(N3CCOCC3)n2)cc1C
9 | 10 µg/mL (≈ 28.3 µM) | Clc1ccc(-c2cc(-c3ccncc3)nc(N3CCOCC3)n2)cc1

More lines, now with the values behind:

Row | SMILES | MIC
10 | CSc1ccc(-c2cc(-c3ccncc3)nc(N3CCOCC3)n2)cc1 | 10 µg/mL (≈ 27.4 µM)
11 | Cc1ccc(-c2cc(-c3ccncc3)nc(N3CCOCC3)n2)cc1 | 10 µg/mL (≈ 30.1 µM)
12 | COc1cccc(-c2cc(-c3ccncc3)nc(N3CCOCC3)n2)c1 | 2 µg/mL (≈ 5.74 µM)
13 | COc1ccc(OC)c(-c2cc(-c3ccncc3)nc(N3CCOCC3)n2)c1 | 1 µg/mL (≈ 2.64 µM)
14 | COc1cc(OC)c(-c2cc(-c3ccncc3)nc(N3CCOCC3)n2)cc1OC | 0.5 µg/mL (≈ 1.22 µM)
15 | c1csc(-c2cc(-c3ccncc3)nc(N3CCOCC3)n2)c1 | 1 µg/mL (≈ 3.08 µM)
16 | COc1ccc(-c2cc(-c3ccncc3)nc(N3CCOCC3)n2)c2ccccc12 | 1 µg/mL (≈ 2.51 µM)
